Compound activity (PubChem)
MEKK2mut PB1 HTS = MEK5 binding signal on mutant MEKK2 PB1, primary screen, biochemical, multiplex bead flow cytometry, Alexa488-MEK5; percent response, % at 10 µM; 290,000 tested, 0.35% active; AID 1530, 2009; Alexa488-MEK5 binding to MEKK2 mutant; in the data active means percent response above about 24%, passing the limit was not always enough
UCH37 DUB inh = inhibitors of human UCH37 deubiquitinase, primary screen, biochemical, Ub-AMC cleavage, fluorescence | Ubiquitin carboxyl-terminal hydrolase isozyme L5 (Homo sapiens), Q9Y5K5 | 330,000 tested, 0.33% active | AID 588478, 2011 | purified proteasome/UCH37 | inhibition, % (test concentration not listed);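 active means mean inhibition over replicate wells above about 20%, limit read from the data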
Target sequence (Q9Y5K5 whole entry, looked up): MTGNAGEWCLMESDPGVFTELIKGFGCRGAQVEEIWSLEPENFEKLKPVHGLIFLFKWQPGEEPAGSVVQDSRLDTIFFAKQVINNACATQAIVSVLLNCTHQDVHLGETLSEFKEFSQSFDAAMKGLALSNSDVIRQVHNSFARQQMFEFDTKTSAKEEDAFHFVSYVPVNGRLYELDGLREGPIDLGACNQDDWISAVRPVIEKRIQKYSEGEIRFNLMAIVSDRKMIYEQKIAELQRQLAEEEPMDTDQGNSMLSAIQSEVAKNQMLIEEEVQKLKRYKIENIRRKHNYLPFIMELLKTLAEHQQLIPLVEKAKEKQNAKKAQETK
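Material: Human UCH37 enzyme supplied as purified proteasome complex | Schedule: 30 min compound-proteasome preincubation then 25 min substrate reaction, room temperature | Detection: AMC fluorescence from Ub-AMC cleavage, excitation 355 nm, emission 460 nm | Benchmarks: Wells without proteasome as full block, compound-free enzyme plus substrate as uninhibited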
Rce1 inh = yeast Rce1p protease inhibitors, primary screen, biochemical, fluorescence, cell-free homogeneous | CAAX prenyl protease 2 (Saccharomyces cerevisiae (strain ATCC 204508 / S288c)), Q03530 | yeast membranes, quenched prenylated peptide cleavage fluorescence | calls only | 290,000 tested, 0.27% active;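 active means fall in fluorescence gain of 50% or more versus controls, with final raw signal at or below 3038400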
Target sequence (Q03530 whole entry, looked up): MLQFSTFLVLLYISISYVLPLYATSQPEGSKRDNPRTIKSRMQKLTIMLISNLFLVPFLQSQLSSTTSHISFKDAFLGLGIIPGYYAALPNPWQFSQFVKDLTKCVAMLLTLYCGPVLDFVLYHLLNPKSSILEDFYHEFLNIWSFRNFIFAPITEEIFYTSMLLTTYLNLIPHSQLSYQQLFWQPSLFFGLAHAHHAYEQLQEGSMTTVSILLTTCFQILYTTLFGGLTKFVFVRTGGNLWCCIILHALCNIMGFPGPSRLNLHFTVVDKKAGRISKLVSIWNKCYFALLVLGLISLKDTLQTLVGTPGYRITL
MEKK2 WT-MEK5 = modulators of MEK5 binding to wildtype MEKK2, primary screen, biochemical, multiplex bead flow cytometry, Alexa488-MEK5; Mitogen-activated protein kinase kinase kinase 2 (Homo sapiens), Q9Y2U5; Alexa488-MEK5 binding to MEKK2 WT; actives lie on both sides; binding response (% of control), % at 10 µM; 290,000 tested, 1.1% active; AID 1531, 2009; in the data active means binding response below about 67% or above about 130%
MEKK3 PB1 HTS = modulators of MEKK3-MEK5 PB1 binding, primary screen, biochemical, wildtype MEKK3, multiplex bead flow cytometry, Alexa488-MEK5. Mitogen-activated protein kinase kinase kinase 3 (Homo sapiens), Q99759. bead-based flow cytometry, Alexa488-MEK5 binding to MEKK3; actives lie on both sides; 0 = blocked by unlabeled MEK5, 100 = vehicle. binding response (% of control), % at 10 µM. 290,000 tested, 1.4% active;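 active means binding response more than 3 SD above or below the average of its plate-row segment, actives on both sides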;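 further: Alexa488 bead fluorescence after subtracting the streptavidin-only scavenger bead signal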
T cell HTS = modulators of CD8 T cell-vesicle binding, primary screen, mouse 2C CD8+ T cells, flow cytometry | response (vesicle binding), % at 7 µM | 330,000 tested, 0.068% active | 2C CD8+ T cell-vesicle binding; active compounds read low;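 active means response, share of CD8 T cells binding vesicles, and their 90th percentile fluorescence all below set limits, cut at about 80% in these data, passing the limit was not always enough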;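 further: values below 100% mean blocked vesicle binding to the CD8+ T cells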
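incubation = binding step 1.5 h, 37 °C, antibody labelling 20 min, ice | test system = 2C mouse CD8+ T cells | read-out basis = percent CD8+ FL2 mean versus row control | controls = Peptide-free naked vesicles (low) and QL9 vesicles with 0.7% DMSO vehicle (high) | detection = flow cytometry of vesicle-bound cells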
Numbers stand for hits. Only some compounds are listed: those with a hit (about 2.5% of all), similar ones and a draw of the others.

Cc1c(/C=N/Nc2nc3ccccc3[nH]2)c2ccccc2n1C was read as MEKK2mut PB1 HTS inactive, Rce1 inh inactive, MEKK2 WT-MEK5 168.0, MEKK3 PB1 HTS inactive and T cell HTS inactive.
For CC(C)(C)OC(=O)NN=Cc1cccc([N+](=O)[O-])c1 the results were UCH37 DUB inh inactive.
`C[C@@H]1COC(=O)[C@H](Cc2ccc(F)cc2)CC/C=C\C[C@@H](CC(=O)NCCO)C(=O)N1` gave UCH37 DUB inh inactive and T cell HTS 59.6.
Screening C=CCn1c(SCc2nc3c(c(=O)[nH]c(=O)n3CCCC)n2CCC)nnc1-c1ccccc1 returned MEKK2mut PB1 HTS inactive, UCH37 DUB inh 29, Rce1 inh inactive, MEKK2 WT-MEK5 inactive, MEKK3 PB1 HTS inactive and T cell HTS inactive.
For CCN1/C(=C/C(=O)c2ccco2)Sc2ccccc21 the results were MEKK2mut PB1 HTS inactive, UCH37 DUB inh inactive, Rce1 inh inactive, MEKK2 WT-MEK5 inactive, MEKK3 PB1 HTS inactive and T cell HTS inactive.
Cc1ccc(C)n1-c1nnc(N2CCC(C(=O)NCCCN3CCN(C)CC3)CC2)s1 was read as MEKK2mut PB1 HTS inactive, UCH37 DUB inh inactive, Rce1 inh inactive, MEKK2 WT-MEK5 inactive, MEKK3 PB1 HTS inactive and T cell HTS inactive.
Screening COc1cc(C(=O)Nc2ccc3nc(N4CCN(C)CC4)cc(C)c3c2)cc(OC)c1OC returned MEKK2mut PB1 HTS inactive, UCH37 DUB inh inactive, Rce1 inh inactive, MEKK2 WT-MEK5 inactive, MEKK3 PB1 HTS inactive and T cell HTS inactive.
`CCOC(=O)c1sc(Nc2ccc(Br)cc2)nc1C` gave MEKK2mut PB1 HTS inactive, UCH37 DUB inh inactive, Rce1 inh inactive, MEKK2 WT-MEK5 -4.0, MEKK3 PB1 HTS inactive and T cell HTS inactive.
`Cc1ccc(C=Nn2c(-c3ccncc3)n[nH]c2=S)s1` gave UCH37 DUB inh inactive.
CCOC(=O)C1CCN(C(=O)COC(=O)c2ccc([N+](=O)[O-])o2)CC1 was read as UCH37 DUB inh 20 and T cell HTS inactive.
`CS(=O)(=O)NCCSCc1ccccc1` gave MEKK2mut PB1 HTS inactive, UCH37 DUB inh inactive, Rce1 inh inactive, MEKK2 WT-MEK5 inactive, MEKK3 PB1 HTS inactive and T cell HTS inactive.
`O=S(=O)(c1cccc(NC(=S)N2CCN(c3cccc(Cl)c3)CC2)c1)C(F)F` gave MEKK2mut PB1 HTS inactive, UCH37 DUB inh inactive, Rce1 inh inactive, MEKK2 WT-MEK5 inactive, MEKK3 PB1 HTS 134.0 and T cell HTS inactive.
Screening CCN(CC)c1cccc(OCC(=O)N(C)CCC#N)c1 returned MEKK2mut PB1 HTS 73, UCH37 DUB inh inactive, Rce1 inh inactive, MEKK3 PB1 HTS inactive and T cell HTS inactive.
O=C(O)c1cccc(NC(=S)N/N=C/c2cccc(O)c2)c1 was read as MEKK2mut PB1 HTS inactive, Rce1 inh inactive, MEKK2 WT-MEK5 inactive, MEKK3 PB1 HTS inactive and T cell HTS inactive.
Screening CCC1CCCCN1CCCNC(=O)c1cc2c(=O)oc3ccc(C)cc3c2s1 (stereo not drawn) returned MEKK2mut PB1 HTS inactive, UCH37 DUB inh inactive, Rce1 inh inactive, MEKK2 WT-MEK5 153, MEKK3 PB1 HTS inactive and T cell HTS inactive.
COc1cc(C=NNC(=O)c2nc(-c3ccccc3)n(-c3ccccc3)n2)ccc1O was read as UCH37 DUB inh inactive.
CCOC(=O)Cc1csc(NN=Cc2cccc(Br)c2)n1 was read as UCH37 DUB inh inactive.
Cn1c(=O)c2[nH]c(N=NN3CCCCC3)nc2n(C)c1=O was read as UCH37 DUB inh 22.
Screening CN(C)c1ccc(C=NNC(=O)c2sccc2-n2cccc2)cc1 returned UCH37 DUB inh inactive.
`O=C(O)CCCN1C(=O)/C(=C/C=C/c2ccco2)SC1=S` gave MEKK2mut PB1 HTS inactive, UCH37 DUB inh 20.3, Rce1 inh inactive, MEKK2 WT-MEK5 inactive, MEKK3 PB1 HTS inactive and T cell HTS inactive.
`C=CCSc1nncn1N=Cc1ccc(OC)cc1` gave UCH37 DUB inh inactive.
For CCOC(=O)c1ccccc1OCc1cc(C=NNC(=O)c2ccncc2)ccc1OC the results were UCH37 DUB inh inactive.
For c1ccc(-n2cnnc2SCc2cn3cccnc3n2)cc1 the results were MEKK2mut PB1 HTS inactive, UCH37 DUB inh inactive, Rce1 inh active, MEKK2 WT-MEK5 inactive, MEKK3 PB1 HTS inactive and T cell HTS inactive.
Cc1nn(-c2ccccc2)c(Cl)c1C=NNc1ccc(S(=O)(=O)Nc2ccccc2C(=O)O)cc1[N+](=O)[O-] was read as UCH37 DUB inh 23.2.
O=C(c1cc(-c2ccccc2)nc2ccccc12)N1CCN(c2ccccn2)CC1 was read as MEKK2mut PB1 HTS inactive, UCH37 DUB inh inactive, Rce1 inh active, MEKK2 WT-MEK5 inactive, MEKK3 PB1 HTS inactive and T cell HTS inactive.
`CC(/C=C/C1=C(C)CCCC1(C)C)=NNC(=O)c1ccncc1` gave UCH37 DUB inh inactive.
Screening C(=NNc1cc(N2CCCCC2)ncn1)c1ccco1 returned UCH37 DUB inh inactive.
`CCCCCC1CC(CCC(C)=NNC(N)=O)C(=O)O1` (stereo not drawn) gave UCH37 DUB inh inactive.
For COc1ccc(C)c2sc(N(CCN(C)C)C(=O)c3ccc4ccccc4c3)nc12 the results were MEKK2mut PB1 HTS 24, UCH37 DUB inh inactive, Rce1 inh inactive, MEKK2 WT-MEK5 145, MEKK3 PB1 HTS inactive and T cell HTS inactive.
Screening O=C(O)C1CCC(Cn2c(SCc3cc(=O)n4cc(Cl)ccc4n3)nc3ccsc3c2=O)CC1 (stereo not drawn) returned MEKK2mut PB1 HTS inactive, UCH37 DUB inh inactive, Rce1 inh inactive, MEKK2 WT-MEK5 inactive, MEKK3 PB1 HTS inactive and T cell HTS 25.
`Cc1ccc(Nc2nc(N/N=C/c3c[nH]c4ccccc34)nc(N3CCOCC3)n2)cc1` gave MEKK2mut PB1 HTS inactive, Rce1 inh inactive, MEKK2 WT-MEK5 inactive, MEKK3 PB1 HTS 145 and T cell HTS inactive.
